Data reported in ChEMBL document CHEMBL1147932, “Design, synthesis, and biological activities of novel Ligustrazine derivatives” (Bioorg Med Chem, 2007).

Assays:
ECV-304 = assay: Protection of hydrogen peroxide-induced damage in ECV304 cells; format: functional, cell-based; settings: Homo sapiens
Plasma = assay: Inhibition of ADP-induced platelet aggregation in rabbit plasma at 200 uM; format: functional, Oryctolagus cuniculus; design: scale not given: the % may be the effect or the level left
Method in brief: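 Rabbit blood anticoagulated with 3.8% trisodium citrate, with ADP as inducer; blank and ADP-control cuvettes included. Platelet-rich plasma was taken from the supernatant after 270 g/5 min. Platelet-poor plasma came from re-spinning at 1000 g/10 min. Aggregation was read on an aggregometer and reported as mean platelet aggregation rate (A%), n = 6.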

Structure (SMILES)	EC50 (ECV-304) [µM]	Activity (Plasma) [%]
Cc1nc(C)c(CN2CCN(Cc3ccc(Cl)cc3Cl)CC2)nc1C	424	5.7
Cc1nc(C)c(CN2CCN(Cc3ccc(Cl)cc3)CC2)nc1C	339	12.31
Cc1nc(C)c(CN2CCNCC2)nc1C	481	11.36
Cc1nc(C)c(CN2CCN(Cc3cccc(Cl)c3)CC2)nc1C	503	10.56
Cc1nc(C)c(CN2CCN(Cc3ccc([N+](=O)[O-])cc3)CC2)nc1C	299	14.22
Cc1nc(C)c(CN2CCN(CCc3ccccc3)CC2)nc1C	542	9.77
Cc1nc(C)c(CN2CCN(Cc3ccccc3)CC2)nc1C	246	9.06
Cc1nc(C)c(CN2CCN(Cc3nc(C)c(C)nc3C)CC2)nc1C	311	19.36
Cc1nc(C)c(CN2CCN(C(c3ccccc3)c3ccc(Cl)cc3)CC2)nc1C (stereo unspecified)	253	5.19
Cc1nc(C)c(CN2CCN(C/C=C/c3ccccc3)CC2)nc1C	428	8.36
Cc1nc(C)c(CN2CCN(Cc3ccccc3C#N)CC2)nc1C	637	12.16
Cc1nc(C)c(CN2CCN(Cc3ccc(Br)cc3)CC2)nc1C	845	13.26
Cc1nc(C)c(CN2CCN(Cc3cccc(C#N)c3)CC2)nc1C	1110	14.19
CCc1ccc(CN2CCN(Cc3nc(C)c(C)nc3C)CC2)cc1	375	13.56
Cc1nc(C)c(CN2CCN(Cc3ccc(C#N)cc3)CC2)nc1C	417	11.37
Cc1nc(C)c(CN2CCN(Cc3ccccc3Cl)CC2)nc1C	405	9.67
Cc1ccc(CN2CCN(Cc3nc(C)c(C)nc3C)CC2)cc1	328	17.69
Cc1nc(C)c(CN2CCN(C(c3ccccc3)c3ccccc3)CC2)nc1C	218	9.88
Cc1nc(C)c(CN2CCN(Cc3ccc(C(C)(C)C)cc3)CC2)nc1C	431	15.32
Cc1nc(C)c(CN2CCN(c3ccccc3)CC2)nc1C	665	21.43
Cc1nc(C)c(CN2CCN(C(c3ccc(F)cc3)c3ccc(F)cc3)CC2)nc1C	223	6.32
Cc1nc(C)c(CN2CCN(Cc3ccccc3Br)CC2)nc1C	784	7.68
Cc1nc(C)c(C)nc1C [LIGUSTRAZINE]	452	7.86
